Test results as given in ChEMBL document CHEMBL1772978, “Exploration of the activity of 7-pyrrolidino-8-methoxyisothiazoloquinolones against methicillin-resistant Staphylococcus aureus (MRSA)” (J Med Chem, 2011).
Values after ≈ are worked out from the molar mass of the structure shown.

Columns and labels:
Staphylococcus aureus [1] = assay: Antibacterial activity against methicillin-sensitive Staphylococcus aureus ATCC 29213 after 24 hrs by microdilution method; type: functional; details: ATCC 29213, 24 h
Summary of the method: (§1)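 MIC taken as the lowest concentration with no visible bacterial growth after 18-24 h at 37 °C, given in μg/mL; modal value of multiple experiments.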

[2] = Cytotoxicity against human Hep2 cells after 72 hrs by alamar blue assay; type: cell-based; details: HEp-2 cells
Escherichia coli = assay: Antibacterial activity against Escherichia coli ATCC25922 after 24 hrs by microdilution method; type: functional; details: ATCC25922, 24 h; summary of the method: as §1
Staphylococcus aureus [3] = assay: Antibacterial activity against methicillin- and quinolone-resistant Staphylococcus aureus ATCC700699 after 24 hrs by microdilution method; type: functional; details: ATCC700699, 24 h
Summary of the method: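 Broth microdilution; MIC read as the lowest compound concentration that prevents visible bacterial growth after incubation at 37 °C for 18–24 h, and expressed in μg/mL.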

Structure (SMILES) | MIC (Staphylococcus aureus [1]) [µg/mL] | CC50 at 72 h [2] [µM] | MIC (Escherichia coli) [µg/mL] | MIC (Staphylococcus aureus [3]) [µg/mL]
COc1c(N2CCNCC2)c(F)cc2c(=O)c3c(=O)[nH]sc3n(C3CC3)c12 | 0.06 (≈ 0.154 µM) | 27 | 0.03 (≈ 0.0768 µM) | 4 (≈ 10.2 µM)
COc1c(N2CC[C@@H](N)C2)c(F)cc2c(=O)c3c(=O)[nH]sc3n(C3CC3)c12 | 0.03 (≈ 0.0768 µM) | 25 | 0.008 (≈ 0.0205 µM) | 2 (≈ 5.12 µM)
COc1c(N2CC[C@H](N)C2)c(F)cc2c(=O)c3c(=O)[nH]sc3n(C3CC3)c12 | 0.008 (≈ 0.0205 µM) | 19 | 0.008 (≈ 0.0205 µM) | 0.5 (≈ 1.28 µM)
CN[C@@H]1CCN(c2c(F)cc3c(=O)c4c(=O)[nH]sc4n(C4CC4)c3c2OC)C1 | 0.006 (≈ 0.0148 µM) | 42 | 0.06 (≈ 0.148 µM) | 4 (≈ 9.89 µM)
CN[C@H]1CCN(c2c(F)cc3c(=O)c4c(=O)[nH]sc4n(C4CC4)c3c2OC)C1 | 0.03 (≈ 0.0742 µM) | 41 | 0.06 (≈ 0.148 µM) | 2 (≈ 4.94 µM)
COc1c(N2CC[C@H](CN)C2)c(F)cc2c(=O)c3c(=O)[nH]sc3n(C3CC3)c12 | 0.008 (≈ 0.0198 µM) | 11 | 0.03 (≈ 0.0742 µM) | 0.25 (≈ 0.618 µM)
COc1c(N2CC[C@@H](CN)C2)c(F)cc2c(=O)c3c(=O)[nH]sc3n(C3CC3)c12 | 0.008 (≈ 0.0198 µM) | 11 | 0.004 (≈ 0.00989 µM) | 0.25 (≈ 0.618 µM)
CNC[C@@H]1CCN(c2c(F)cc3c(=O)c4c(=O)[nH]sc4n(C4CC4)c3c2OC)C1 | 0.008 (≈ 0.0191 µM) | 28 | 0.06 (≈ 0.143 µM) | 0.5 (≈ 1.19 µM)
COc1c(N2CC[C@@H](CNCCF)C2)c(F)cc2c(=O)c3c(=O)[nH]sc3n(C3CC3)c12 | 0.008 (≈ 0.0178 µM) | 18 | 0.03 (≈ 0.0666 µM) | 0.13 (≈ 0.289 µM)
COc1c(N2CC[C@@H](CNC(C)C)C2)c(F)cc2c(=O)c3c(=O)[nH]sc3n(C3CC3)c12 | 0.02 (≈ 0.0448 µM) | 33 | 0.06 (≈ 0.134 µM) | 0.5 (≈ 1.12 µM)
COc1c(N2CC[C@@H](CNC3CC3)C2)c(F)cc2c(=O)c3c(=O)[nH]sc3n(C3CC3)c12 | 0.004 (≈ 0.009 µM) | 23 | 0.03 (≈ 0.0675 µM) | 0.06 (≈ 0.135 µM)
COc1c(N2CC[C@@H](CN(C)C)C2)c(F)cc2c(=O)c3c(=O)[nH]sc3n(C3CC3)c12 | 0.06 (≈ 0.139 µM) | > 100 | 0.13 (≈ 0.301 µM) | 4 (≈ 9.25 µM)
COc1c(N2CC[C@@H]([C@@H](C)N)C2)c(F)cc2c(=O)c3c(=O)[nH]sc3n(C3CC3)c12 | 0.02 (≈ 0.0478 µM) | 33 | 0.03 (≈ 0.0717 µM) | 0.25 (≈ 0.597 µM)
COc1c(N2CC[C@H]([C@@H](C)N)C2)c(F)cc2c(=O)c3c(=O)[nH]sc3n(C3CC3)c12 | 0.02 (≈ 0.0478 µM) | 51 | 0.06 (≈ 0.143 µM) | 1 (≈ 2.39 µM)
COc1c(N2CC[C@H]([C@H](C)N)C2)c(F)cc2c(=O)c3c(=O)[nH]sc3n(C3CC3)c12 | 0.03 (≈ 0.0717 µM) | 15 | 0.06 (≈ 0.143 µM) | 1 (≈ 2.39 µM)
CN[C@H](C)[C@@H]1CCN(c2c(F)cc3c(=O)c4c(=O)[nH]sc4n(C4CC4)c3c2OC)C1 | 0.02 (≈ 0.0462 µM) | 29 | 0.06 (≈ 0.139 µM) | 0.5 (≈ 1.16 µM)
CCN[C@@H](C)[C@@H]1CCN(c2c(F)cc3c(=O)c4c(=O)[nH]sc4n(C4CC4)c3c2OC)C1 | 0.004 (≈ 0.00896 µM) | 27 | 0.06 (≈ 0.134 µM) | 0.13 (≈ 0.291 µM)
COc1c(N2CC[C@@H]([C@@H](C)NCCF)C2)c(F)cc2c(=O)c3c(=O)[nH]sc3n(C3CC3)c12 | 0.004 (≈ 0.00861 µM) | 74 | 0.06 (≈ 0.129 µM) | 0.25 (≈ 0.538 µM)
COc1c(N2CC[C@@H]([C@H](C)N(C)C)C2)c(F)cc2c(=O)c3c(=O)[nH]sc3n(C3CC3)c12 | 0.008 (≈ 0.0179 µM) | 39 | 0.06 (≈ 0.134 µM) | 0.5 (≈ 1.12 µM)
COc1c(N2CC[C@H](C(C)(C)N)C2)c(F)cc2c(=O)c3c(=O)[nH]sc3n(C3CC3)c12 | 0.03 (≈ 0.0694 µM) | 61 | 0.13 (≈ 0.301 µM) | 2 (≈ 4.62 µM)
CNC(C)(C)[C@@H]1CCN(c2c(F)cc3c(=O)c4c(=O)[nH]sc4n(C4CC4)c3c2OC)C1 | 0.008 (≈ 0.0179 µM) | 28 | 0.13 (≈ 0.291 µM) | 0.13 (≈ 0.291 µM)
CCNC(C)(C)[C@@H]1CCN(c2c(F)cc3c(=O)c4c(=O)[nH]sc4n(C4CC4)c3c2OC)C1 | 0.02 (≈ 0.0434 µM) | 50 | 0.13 (≈ 0.282 µM) | 0.5 (≈ 1.09 µM)
COc1c(N2CC[C@@H](C(C)(C)NCCF)C2)c(F)cc2c(=O)c3c(=O)[nH]sc3n(C3CC3)c12 | 0.004 (≈ 0.00836 µM) | 19 | 0.06 (≈ 0.125 µM) | 0.06 (≈ 0.125 µM)
